Results of several laboratories.
Compare with care: the assays were run in different laboratories.
AMY2: Pancreatic alpha-amylase (AMY2, Sus scrofa, UniProt P00690)
CDK4 with cyclin D1: Cyclin-dependent kinase 4, with cyclin D1 (CDK4, Homo sapiens, UniProt P11802)
CHRM2: Muscarinic acetylcholine receptor M2 (CHRM2, Homo sapiens, UniProt P08172)
CDK4 with cyclin D3: Cyclin-dependent kinase 4, with cyclin D3 (CDK4, Homo sapiens, UniProt P11802)

O=c1c(O)c(-c2ccc(O)c(O)c2)oc2c(Br)c(O)c(Br)c(O)c12  IC50 (AMY2; enzyme activity; inhibitor): 19.9 µM
O=C(/C=C/c1ccc(O)c(O)c1)O[C@H](Cc1ccc(O)c(O)c1)C(=O)O  IC50 (Pancreatic triacylglycerol lipase (PNLIP, Sus scrofa, UniProt P00591); enzyme activity; inhibitor; absorbance; pH 8): 137 µM
CN(C)C(=O)c1cc2cnc(Nc3ccc4c(=O)cc(N5CCOCC5)oc4c3)nc2n1C1CCCC1  IC50 (CDK4 with cyclin D1; enzyme activity; inhibitor; radiometric): 0.0042 µM
O=C(CCNC(=O)CNC(=O)CC(c1ccccc1)(c1ccccc1)c1ccccc1)NC[C@H]1CCCN(Cc2ccc(F)cc2)C1  IC50 (CHRM2; ligand displacement; radioligand; cell membranes): 13.7 µM
COc1ccc(-c2oc3cc(Nc4ncc5cc(C(=O)N(C)C)n(C6CCCC6)c5n4)ccc3c(=O)c2F)cc1  IC50 (CDK4 with cyclin D1; enzyme activity; inhibitor; radiometric): 1.07 µM
O=C(CCNC(=O)CNC(=O)CC(c1ccccc1)(c1ccccc1)c1ccccc1)NC[C@@H]1CCCN(Cc2ccc(F)nc2)C1  IC50 (CHRM2; ligand displacement; radioligand; cell membranes): > 30 µM
CNS(=O)(=O)c1ccc(Nc2ncc(C(F)(F)F)c(N3CCC[C@](C)(O)C3)n2)c(C)c1  IC50 (CDK4 with cyclin D3; enzyme activity; inhibitor; radiometric): 0.827 µM
CC(C)(C)NS(=O)(=O)c1cccc(C(=O)N2CC3(CCC4(CC4)CC3)c3cc(NS(C)(=O)=O)ccc32)c1  IC50 (Kinesin-like protein KIF18B (Homo sapiens, UniProt Q86Y91); ATPase activity; inhibitor): > 100 µM
O=c1cc(-c2ccc(O)c(O)c2)oc2cc(O)cc(O)c12  IC50 (AMY2; enzyme activity; inhibitor): 2.18 µM
CNS(=O)(=O)c1ccc(Nc2ncc3cc(Cl)c(=O)n(C4CCCC4)c3n2)c(C)c1  IC50 (CDK4 with cyclin D3; enzyme activity; inhibitor; radiometric): 0.022 µM
CN(C)C(=O)c1cc2cnc(Nc3ccc(-c4cccc5c(=O)cc(N6CCOCC6)oc45)cn3)nc2n1C1CCCC1  IC50 (CDK4 with cyclin D1; enzyme activity; inhibitor; radiometric): 0.46 µM
Cc1cc(O)c(-c2ccc([C@@H](C)CN(C)C)cc2)c2c1[nH]c(=O)c1sccc12  IC50 (CDK4 with cyclin D1; enzyme activity; inhibitor): > 1 µM
CN(C)C(=O)c1cc2cnc(Nc3ccc(-c4ccc5c(=O)cc(N6CCOCC6)oc5c4)c(F)c3)nc2n1C1CCCC1  IC50 (CDK4 with cyclin D1; enzyme activity; inhibitor; radiometric): 0.0123 µM
NC(=O)c1nnn(Cc2cc(Cl)c(C(=O)c3ccc(Cl)cc3)c(Cl)c2)c1N  IC50 (CHRM2; cAMP; antagonist): 1.85 µM
CNS(=O)(=O)c1ccc(Nc2ncc(C(F)(F)F)c([C@H]3CC[C@](C)(O)CC3)n2)c(C)c1  IC50 (CDK4 with cyclin D3; enzyme activity; inhibitor; radiometric): 0.247 µM
CN(C)C(=O)c1cc2cnc(Nc3ccc(-c4cccc5c(=O)cc(N6CCNCC6)oc45)cc3)nc2n1C1CCCC1  IC50 (CDK4 with cyclin D1; enzyme activity; inhibitor; radiometric): 0.29 µM
N=C(N)c1ccc(OCCCCCOc2ccc(C(=N)N)cc2)cc1  IC50 (Chymotrypsinogen A (Bos taurus, UniProt P00766); enzyme activity; inhibitor; absorbance): > 1750 µM
CN1CCN(c2cc(=O)c3ccc(Nc4ncc5cc(C(=O)N(C)C)n(C6CCCC6)c5n4)cc3o2)CC1  IC50 (CDK4 with cyclin D1; enzyme activity; inhibitor; radiometric): 0.008 µM
O=c1cc(-c2ccc(O)c(O)c2)oc2c(Br)c(O)c(Br)c(O)c12  IC50 (AMY2; enzyme activity; inhibitor): 0.99 µM
